Experimental data: ChEMBL document CHEMBL5724801, “EUbOPEN Chemogenomics Library - Multiplex” (2024)
Values joined by “and” are separate entries in the source; they are usually repeats but may differ in a detail not shown here. Equal values may be shown once.

Test system: HEK-293T
Experiment: Multiplex assay against HEK293T
Type: toxicity, cell-based
Settings: human
In short: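 Live cells were stained at seeding with Hoechst33342, BioTracker Green Microtubule Cytoskeleton Dye, MitoTracker Red and Annexin V Alexa Fluor 680. Following compound addition, they were imaged on a CQ1 microscope at 37°C and 5% CO2 and gated by CellPathfinder machine learning into Hoechst high-intensity objects or normal cells, with normal cells split into healthy, pyknosed or fragmented nuclei and pyknosed cells into mitotic or apoptotic. Tubulin, mitochondrial-mass and membrane-permeability phenotypes are per cents of healthy-nucleus cells.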

[1] = 12 h, 1 µM, compound concentration 1 uM
[2] = 12 h, 10 µM, compound concentration 10 uM
[3] = 24 h, 1 µM, compound concentration 1 uM
[4] = 24 h, 10 µM, compound concentration 10 uM
[5] = 48 h, 1 µM, compound concentration 1 uM
[6] = 48 h, 10 µM, compound concentration 10 uM

Structure (SMILES): C[C@@H]1CC(=O)Nc2cccc(-c3ccc4c(c3)c(-c3cnn(C)c3)nn4C)c2N1
- Population Apoptotic (%) [1]: 36% and 60%
- Population Fragmented Nuclei (%) [1]: 7% and 5%
- Population Healthy Nuclei (%) [1]: 76% and 77%
- Population Hoechst High Intensity Objects (%) [1]: 7%
- Population Membrane Permeable-Phenotype (%) [1]: 0%
- Population Mitochondria Different-Phenotype (%) [1]: 51% and 65%
- Population Mitotic Cells (%) [1]: 63% and 39%
- Population Normal (%) [1]: 92%
- Population Pyknosed Nuclei (%) [1]: 16%
- Population Tubulin-Different-Phenotype (%) [1]: 39% and 26%
- Total Cell Count [1]: 305 and 349
- Population Apoptotic (%) [2]: 49% and 38%
- Population Fragmented Nuclei (%) [2]: 8% and 5%
- Population Healthy Nuclei (%) [2]: 74% and 77%
- Population Hoechst High Intensity Objects (%) [2]: 5% and 12%
- Population Membrane Permeable-Phenotype (%) [2]: 0%
- Population Mitochondria Different-Phenotype (%) [2]: 72% and 86%
- Population Mitotic Cells (%) [2]: 50% and 62%
- Population Normal (%) [2]: 94% and 87%
- Population Pyknosed Nuclei (%) [2]: 17% and 16%
- Population Tubulin-Different-Phenotype (%) [2]: 62% and 56%
- Total Cell Count [2]: 384 and 345
- Population Apoptotic (%) [3]: 38% and 50%
- Population Fragmented Nuclei (%) [3]: 10% and 8%
- Population Healthy Nuclei (%) [3]: 74% and 79%
- Population Hoechst High Intensity Objects (%) [3]: 7% and 6%
- Population Membrane Permeable-Phenotype (%) [3]: 0%
- Population Mitochondria Different-Phenotype (%) [3]: 37% and 48%
- Population Mitotic Cells (%) [3]: 61% and 50%
- Population Normal (%) [3]: 92% and 93%
- Population Pyknosed Nuclei (%) [3]: 14% and 11%
- Population Tubulin-Different-Phenotype (%) [3]: 20% and 16%
- Total Cell Count [3]: 395 and 422
- Population Apoptotic (%) [4]: 43% and 57%
- Population Fragmented Nuclei (%) [4]: 9% and 8%
- Population Healthy Nuclei (%) [4]: 76% and 72%
- Population Hoechst High Intensity Objects (%) [4]: 2% and 5%
- Population Membrane Permeable-Phenotype (%) [4]: 0%
- Population Mitochondria Different-Phenotype (%) [4]: 62% and 68%
- Population Mitotic Cells (%) [4]: 56% and 42%
- Population Normal (%) [4]: 97% and 94%
- Population Pyknosed Nuclei (%) [4]: 13% and 19%
- Population Tubulin-Different-Phenotype (%) [4]: 37% and 28%
- Total Cell Count [4]: 472 and 381
- Population Apoptotic (%) [5]: 33% and 30%
- Population Fragmented Nuclei (%) [5]: 11% and 9%
- Population Healthy Nuclei (%) [5]: 80% and 81%
- Population Hoechst High Intensity Objects (%) [5]: 1% and 2%
- Population Membrane Permeable-Phenotype (%) [5]: 0%
- Population Mitochondria Different-Phenotype (%) [5]: 23% and 30%
- Population Mitotic Cells (%) [5]: 66% and 69%
- Population Normal (%) [5]: 98% and 97%
- Population Pyknosed Nuclei (%) [5]: 7% and 9%
- Population Tubulin-Different-Phenotype (%) [5]: 13%
- Total Cell Count [5]: 627 and 593
- Population Apoptotic (%) [6]: 43% and 42%
- Population Fragmented Nuclei (%) [6]: 13% and 12%
- Population Healthy Nuclei (%) [6]: 80% and 78%
- Population Hoechst High Intensity Objects (%) [6]: 4% and 2%
- Population Membrane Permeable-Phenotype (%) [6]: 0%
- Population Mitochondria Different-Phenotype (%) [6]: 44% and 53%
- Population Mitotic Cells (%) [6]: 56% and 57%
- Population Normal (%) [6]: 95% and 97%
- Population Pyknosed Nuclei (%) [6]: 6% and 9%
- Population Tubulin-Different-Phenotype (%) [6]: 16% and 20%
- Total Cell Count [6]: 636 and 521

Structure (SMILES): COc1cc(C(=O)N2CC[C@@H](O)[C@@H](N)C2)cc2nc(-c3cc4ccccc4n3CC3CC3)n(C)c12.Cl
- Population Apoptotic (%) [1]: 48% and 70%
- Population Fragmented Nuclei (%) [1]: 6% and 2%
- Population Healthy Nuclei (%) [1]: 79% and 77%
- Population Hoechst High Intensity Objects (%) [1]: 10% and 15%
- Population Membrane Permeable-Phenotype (%) [1]: 0%
- Population Mitochondria Different-Phenotype (%) [1]: 56% and 71%
- Population Mitotic Cells (%) [1]: 51% and 29%
- Population Normal (%) [1]: 89% and 84%
- Population Pyknosed Nuclei (%) [1]: 13% and 20%
- Population Tubulin-Different-Phenotype (%) [1]: 52% and 37%
- Total Cell Count [1]: 398 and 281
- Population Apoptotic (%) [2]: 71%
- Population Fragmented Nuclei (%) [2]: 5% and 4%
- Population Healthy Nuclei (%) [2]: 66% and 80%
- Population Hoechst High Intensity Objects (%) [2]: 21% and 18%
- Population Membrane Permeable-Phenotype (%) [2]: 0% and 2%
- Population Mitochondria Different-Phenotype (%) [2]: 90% and 88%
- Population Mitotic Cells (%) [2]: 28%
- Population Normal (%) [2]: 78% and 81%
- Population Pyknosed Nuclei (%) [2]: 28% and 15%
- Population Tubulin-Different-Phenotype (%) [2]: 79% and 72%
- Total Cell Count [2]: 260 and 350
- Population Apoptotic (%) [3]: 42% and 60%
- Population Fragmented Nuclei (%) [3]: 9% and 7%
- Population Healthy Nuclei (%) [3]: 77% and 79%
- Population Hoechst High Intensity Objects (%) [3]: 6% and 12%
- Population Membrane Permeable-Phenotype (%) [3]: 0%
- Population Mitochondria Different-Phenotype (%) [3]: 42% and 64%
- Population Mitotic Cells (%) [3]: 57% and 39%
- Population Normal (%) [3]: 93% and 87%
- Population Pyknosed Nuclei (%) [3]: 13% and 12%
- Population Tubulin-Different-Phenotype (%) [3]: 33% and 30%
- Total Cell Count [3]: 527 and 363
- Population Apoptotic (%) [4]: 58% and 65%
- Population Fragmented Nuclei (%) [4]: 8% and 6%
- Population Healthy Nuclei (%) [4]: 70% and 78%
- Population Hoechst High Intensity Objects (%) [4]: 18% and 21%
- Population Membrane Permeable-Phenotype (%) [4]: 0%
- Population Mitochondria Different-Phenotype (%) [4]: 94% and 92%
- Population Mitotic Cells (%) [4]: 41% and 34%
- Population Normal (%) [4]: 81% and 78%
- Population Pyknosed Nuclei (%) [4]: 20% and 15%
- Population Tubulin-Different-Phenotype (%) [4]: 78% and 74%
- Total Cell Count [4]: 312 and 411
- Population Apoptotic (%) [5]: 24% and 64%
- Population Fragmented Nuclei (%) [5]: 9%
- Population Healthy Nuclei (%) [5]: 79% and 80%
- Population Hoechst High Intensity Objects (%) [5]: 5% and 7%
- Population Membrane Permeable-Phenotype (%) [5]: 0%
- Population Mitochondria Different-Phenotype (%) [5]: 37% and 48%
- Population Mitotic Cells (%) [5]: 75% and 36%
- Population Normal (%) [5]: 94% and 92%
- Population Pyknosed Nuclei (%) [5]: 10%
- Population Tubulin-Different-Phenotype (%) [5]: 28% and 22%
- Total Cell Count [5]: 816 and 520
- Population Apoptotic (%) [6]: 76%
- Population Fragmented Nuclei (%) [6]: 13%
- Population Healthy Nuclei (%) [6]: 68% and 75%
- Population Hoechst High Intensity Objects (%) [6]: 18% and 23%
- Population Membrane Permeable-Phenotype (%) [6]: 0%
- Population Mitochondria Different-Phenotype (%) [6]: 89% and 87%
- Population Mitotic Cells (%) [6]: 23%
- Population Normal (%) [6]: 81% and 76%
- Population Pyknosed Nuclei (%) [6]: 17% and 10%
- Population Tubulin-Different-Phenotype (%) [6]: 81% and 74%
- Total Cell Count [6]: 386 and 467

Structure (SMILES): CN(C)CCCc1cc(C(=O)Nc2ccc(-c3ccncc3)cc2)ccc1O.Cl.Cl
- Population Apoptotic (%) [1]: 27% and 37%
- Population Fragmented Nuclei (%) [1]: 5%
- Population Healthy Nuclei (%) [1]: 79% and 82%
- Population Hoechst High Intensity Objects (%) [1]: 9% and 8%
- Population Membrane Permeable-Phenotype (%) [1]: 0%
- Population Mitochondria Different-Phenotype (%) [1]: 48% and 58%
- Population Mitotic Cells (%) [1]: 72% and 62%
- Population Normal (%) [1]: 90% and 91%
- Population Pyknosed Nuclei (%) [1]: 14% and 11%
- Population Tubulin-Different-Phenotype (%) [1]: 37% and 14%
- Total Cell Count [1]: 358 and 367
- Population Apoptotic (%) [2]: 31% and 60%
- Population Fragmented Nuclei (%) [2]: 10% and 11%
- Population Healthy Nuclei (%) [2]: 81% and 77%
- Population Hoechst High Intensity Objects (%) [2]: 6% and 9%
- Population Membrane Permeable-Phenotype (%) [2]: 0% and 2%
- Population Mitochondria Different-Phenotype (%) [2]: 49% and 63%
- Population Mitotic Cells (%) [2]: 68% and 39%
- Population Normal (%) [2]: 93% and 90%
- Population Pyknosed Nuclei (%) [2]: 7% and 11%
- Population Tubulin-Different-Phenotype (%) [2]: 33%
- Total Cell Count [2]: 460 and 391
- Population Apoptotic (%) [3]: 25%
- Population Fragmented Nuclei (%) [3]: 11% and 9%
- Population Healthy Nuclei (%) [3]: 78% and 83%
- Population Hoechst High Intensity Objects (%) [3]: 5%
- Population Membrane Permeable-Phenotype (%) [3]: 1% and 0%
- Population Mitochondria Different-Phenotype (%) [3]: 26% and 32%
- Population Mitotic Cells (%) [3]: 74% and 75%
- Population Normal (%) [3]: 94%
- Population Pyknosed Nuclei (%) [3]: 10% and 6%
- Population Tubulin-Different-Phenotype (%) [3]: 21% and 9%
- Total Cell Count [3]: 542 and 486
- Population Apoptotic (%) [4]: 32% and 47%
- Population Fragmented Nuclei (%) [4]: 12% and 15%
- Population Healthy Nuclei (%) [4]: 77% and 74%
- Population Hoechst High Intensity Objects (%) [4]: 5% and 15%
- Population Membrane Permeable-Phenotype (%) [4]: 0%
- Population Mitochondria Different-Phenotype (%) [4]: 38% and 48%
- Population Mitotic Cells (%) [4]: 67% and 52%
- Population Normal (%) [4]: 94% and 84%
- Population Pyknosed Nuclei (%) [4]: 9%
- Population Tubulin-Different-Phenotype (%) [4]: 23% and 19%
- Total Cell Count [4]: 588 and 505
- Population Apoptotic (%) [5]: 23% and 21%
- Population Fragmented Nuclei (%) [5]: 11% and 16%
- Population Healthy Nuclei (%) [5]: 81% and 75%
- Population Hoechst High Intensity Objects (%) [5]: 2% and 5%
- Population Membrane Permeable-Phenotype (%) [5]: 2% and 1%
- Population Mitochondria Different-Phenotype (%) [5]: 19% and 24%
- Population Mitotic Cells (%) [5]: 76% and 78%
- Population Normal (%) [5]: 97% and 94%
- Population Pyknosed Nuclei (%) [5]: 6% and 8%
- Population Tubulin-Different-Phenotype (%) [5]: 14% and 13%
- Total Cell Count [5]: 814 and 596
- Population Apoptotic (%) [6]: 29% and 58%
- Population Fragmented Nuclei (%) [6]: 17% and 15%
- Population Healthy Nuclei (%) [6]: 75% and 76%
- Population Hoechst High Intensity Objects (%) [6]: 5% and 11%
- Population Membrane Permeable-Phenotype (%) [6]: 1% and 0%
- Population Mitochondria Different-Phenotype (%) [6]: 21% and 35%
- Population Mitotic Cells (%) [6]: 70% and 41%
- Population Normal (%) [6]: 94% and 88%
- Population Pyknosed Nuclei (%) [6]: 6% and 7%
- Population Tubulin-Different-Phenotype (%) [6]: 13% and 20%
- Total Cell Count [6]: 883 and 641
